Compound activity: PubChem, several laboratories
Shown are actives, neighbours in structure and some others; about 1.5% of the full set was active somewhere.
RBBP9 inh – blocks human serine hydrolase RBBP9; O75884; recombinant RBBP9, FP-Rh probe fluorescence polarization; inhibition, % at 7.94 µM; actives 0.2% (n = 220,000); AID 1515;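 active means inhibition above the campaign mean of all tested compounds plus 3 SD, cut at about 14% in these data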
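Controls: DMSO-treated enzyme wells and wells lacking RBBP9 | Material: RBBP9 protein | Technique: Fluorescence polarization | Replication: Single well per compound, no replicates | Buffer or medium: Tris-NaCl-Pluronic buffer, pH 8.0 | Timing: 30 min compound preincubation, 45 min probe labeling, 25 °C | Read-out basis: Percent inhibition from mP, scaled between DMSO and no-protein wells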
PP5 primary – inhibitors of human protein phosphatase 5 (PP5) | purified PP5c, OMFP substrate fluorescence | inhibition, % at 6.7 µM | actives 0.18% (n = 320,000) | AID 1987;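 active means inhibition above the campaign's mean inhibition across all tested compounds plus 3 SD, cut at about 9.5% in these data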
Target sequence (P53041 whole entry, looked up): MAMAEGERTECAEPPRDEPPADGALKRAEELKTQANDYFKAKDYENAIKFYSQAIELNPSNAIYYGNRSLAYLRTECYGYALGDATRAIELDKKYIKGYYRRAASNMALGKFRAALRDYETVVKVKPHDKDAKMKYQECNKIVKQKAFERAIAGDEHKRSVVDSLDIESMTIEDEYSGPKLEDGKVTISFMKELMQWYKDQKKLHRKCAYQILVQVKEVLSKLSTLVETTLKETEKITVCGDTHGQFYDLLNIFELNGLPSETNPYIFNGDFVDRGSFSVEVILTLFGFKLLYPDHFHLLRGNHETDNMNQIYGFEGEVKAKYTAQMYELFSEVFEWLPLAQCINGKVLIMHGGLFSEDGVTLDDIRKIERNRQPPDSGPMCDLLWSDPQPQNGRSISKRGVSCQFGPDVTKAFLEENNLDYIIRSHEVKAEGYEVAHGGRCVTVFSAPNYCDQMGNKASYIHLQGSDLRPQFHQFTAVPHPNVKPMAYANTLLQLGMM
Hsp70 activator – transcriptional activators of Hsp70. actives 0.04% (n = 200,000). AID 1203. HeLa Hsp70 promoter luciferase reporter, luminescence; scaled: vehicle 0, proteasome-inhibitor control 100%. activation, % at 10 µM;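 active means activation above the mean across all tested compounds plus 3 SD, cutoff set per campaign, cut at about 5.5% in these data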
p97 inhibitor – blocks human p97 ATPase activity. actives 0.42% (n = 220,000). recombinant p97 ATPase, Kinase-Glo ATP luminescence, 3 h. inhibition, % at 8 µM. P55072; in the data active means inhibition above about 15%
PP1 inh – blocks human PP1-alpha phosphatase, a PP5 counter-screen; P62136; purified PP1alpha, OMFP fluorescence; inhibition, % at 6.7 µM; actives 0.9% (n = 320,000);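 active means inhibition above the mean inhibition of all tested compounds plus 3 SD, computed separately for each screening campaign, cut at about 15% in these data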
PKD1 inh – blocks activity of human protein kinase D1; Q15139; PKD1 kinase fluorescence polarization assay; inhibition, % (concentration not given with the values); actives 0.056% (n = 200,000); AID 797; in the data active means inhibition above about 50%
PP5 conf – confirmation of human PP5 phosphatase inhibitors | inhibition, % at 6.7 µM | Purified PP5, fluorogenic phosphatase substrate, fluorescence | shares compounds with PP5 primary | AID 2331 | actives 22% (n = 460); in the data active means inhibition above about 9.5%
PP1 counter 3x – PP1 phosphatase inhibition, counter-screen for PP5 inhibitors; shares compounds with PP5 primary; PP1 enzyme, fluorescent phosphatase substrate; inhibition, % at 6.7 µM; actives 4% (n = 460); in the data active means inhibition above about 16%
A number is an active result; n = inactive; x = no result shown; ! = not confirmed by another sample.

SMILES	RBBP9 inh	PP5 primary	Hsp70 activator	p97 inhibitor	PP1 inh	PKD1 inh	PP5 conf	PP1 counter 3x
CCN1CCN(c2ccccc2NC(=O)c2ccc(-n3cccn3)cc2)CC1	x	n	x	x	n	x	x	x
COc1cccc(Oc2cn[nH]c2-c2ccc(OC)cc2O)c1	n	n	n	n	n	n	x	x
COc1cccc(NC(=O)CN(C)C(=O)c2cccnc2Nc2cccc(C(F)(F)F)c2)c1	x	14	x	x	n	x	9.7	n
CCCNc1nc(-c2cc(C(=O)Nc3ccccc3)on2)cc(C(C)C)n1	x	n	x	x	n	x	x	x
Cc1ccc(NC(=S)Nc2nc(CC(=O)Nc3ccccc3)cs2)cc1	n	10	n	n	n	n	n	n
CC(C)NC(=O)c1ccccc1NC(=O)CCc1ccccc1	n	10	n	n	n	n	n	n
CC(C)OC(=O)c1sc2nc(-c3ccccc3)ccc2c1N	n	n	n	n	n	n	x	x
COc1ccccc1NC(=O)Nc1nc(CC(=O)Nc2ccc(F)c(F)c2)cs1	x	9.9	x	x	n	x	n	n
CCOc1ccc2nc(N3C(=O)C(O)=C(C(=O)c4ccco4)C3c3ccco3)sc2c1 (stereo unspecified)	x	n	x	x	n	x	x	x
CCCCC1=NN(C(=O)c2cocc2C)C(O)(C(F)(F)F)C1 (stereo unspecified)	n	13	n	n	n	n	n	n
Cc1cccc(C)c1NC(=O)CNC(=O)c1cccnc1	x	n	x	x	n	x	x	x
O=C(N/N=C\c1c(O)ccc2ccccc12)c1ccc(Cn2cccn2)o1	n	19	n	n	n	n	n	n
CCOc1ccccc1CNC(=O)C1CCCN(c2nn3c(=O)cc(C)nc3s2)C1 (stereo unspecified)	x	n	x	x	n	x	x	x
CSc1ccccc1C(=O)C1CCCN(Cc2c(C)n(C)n(-c3ccccc3)c2=O)C1 (stereo unspecified)	n	n	n	n	n	n	x	x
O=C(NCCOc1ccccc1)c1ccccc1SCC(=O)N1CCCC1	x	n	x	x	n	x	x	x
Cc1cccc(OCc2nnc(-c3ccc(F)cc3)o2)c1	x	n	x	x	n	x	x	x
CCc1ccc(NC(=O)CN(CC(=O)Nc2ccc(CC)cc2)CC(C)O)cc1 (stereo unspecified)	x	11	x	x	n	x	n	n
O=C(NCc1ccccc1)c1onc(CSc2ccc(Cl)cc2)c1C(=O)NCC1CC1	x	n	x	x	n	x	x	x
NNC(=O)c1ccc(CN2C(=O)c3cccc4cccc2c34)cc1	n	n	n	n	n	n	x	x
O=C1CCCC2=C1C1(O)C(=O)c3ccccc3C1(O)O2 (stereo unspecified)	n	17	n	n	n	n	45	n
O=C(Nc1cc2cc([N+](=O)[O-])ccc2oc1=O)c1cccs1	n	n	n	n	n	n	x	x
Cc1ccc(S(=O)(=O)N2CCN(S(=O)(=O)c3c(C)n[nH]c3C)CC2)cc1C	x	16	x	x	n	x	n	n
CCCCCCc1cc2cc(-c3nnc(-c4ccccc4O)o3)c(=O)oc2cc1O	n	n	n	n	n	n	x	x
CCc1ccc(CN(C)C(=O)CCc2nc3ccccc3n(-c3ccc(OC)cc3)c2=O)cc1	n	10	n	n	n	n	n	n
O=C(NCCCCc1ccccc1)c1ccccc1F	x	12	x	x	n	x	n	n
SMILES	RBBP9 inh	PP5 primary	Hsp70 activator	p97 inhibitor	PP1 inh	PKD1 inh	PP5 conf	PP1 counter 3x
Cc1nc2ccccc2c(=O)n1/N=C/c1c(O)ccc2ccccc12	n	n	n	n	n	n	x	x
Cc1onc(-c2c(Cl)cccc2Cl)c1C(=O)N/N=C(\N)COc1ccc(Cl)cc1	n	12	n	n	n	n	n	n
CCc1cccc(C)c1NC(=O)C1C2CCC(O2)C1C(=O)O (stereo unspecified)	n	12	n	n	n	n	n	n
CCC(C)(C)n1nnnc1C(c1ccc(F)cc1)N1CCN(C(=O)c2ccco2)CC1 (stereo unspecified)	x	n	x	x	n	x	x	x
COC(=O)c1c(NC(=O)C2C3CCC(O3)C2C(=O)O)sc2c1CCCCCC2 (stereo unspecified)	n	12	n	n	n	n	n	n
CCOC(=O)N1CCC2(CC1)NCCc1c2[nH]c2ccccc12	n	12	x	n	n	x	n	n
CCOC(=O)c1c(C(F)(F)C(F)(F)C(F)(F)C(F)(F)F)n[nH]c1C	n	14	n	n	n	n	9.9	n
CCN(CC)c1ccc(/C=N/NC(=O)CNC(=O)/C=C/c2ccco2)cc1	x	n	x	x	n	x	x	x
